Assay results taken from ChEMBL document CHEMBL3763086, “Salicylanilide N-monosubstituted carbamates: Synthesis and in vitro antimicrobial activity” (2016).
In brackets after ≈: the same amount, converted by molar mass.

Tests used:
Type in all cases: functional
Staphylococcus aureus [1] = test: Antibacterial activity against Staphylococcus aureus CCM 4516/08 after 24 hrs by microbroth dilution method; details: CCM 4516/08, 24 h
Summary of the method: (§1)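 Microbroth dilution modified per M07-A07 in Mueller-Hinton broth, pH 7.4 (±0.2). Inoculum in sterile water adjusted to 0.5 McFarland. MIC taken as growth reduction of at least 90% (IC90) versus control, read visually and at 540 nm after 24 and 48 h incubation in the dark.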

Klebsiella pneumoniae [2] = test: Antibacterial activity against ESBL-positive Klebsiella pneumoniae J 14368/08 after 24 hrs by microbroth dilution method; details: J 14368/08, 24 h; summary of the method: as §1
Nakaseomyces glabratus [3] = test: Antifungal activity against Candida glabrata 20/I after 24 hrs by microbroth dilution method
Staphylococcus aureus [4] = test: Antibacterial activity against methicillin-resistant Staphylococcus aureus H 5996/08 after 24 hrs by microbroth dilution method; details: H 5996/08, 24 h
Summary of the method: (§2)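 Microdilution broth method modified after M07-A07 in Mueller-Hinton broth adjusted to pH 7.4 (±0.2). Inoculum prepared in sterile water to 0.5 McFarland (1.5 × 10^8 CFU/mL). MIC taken as growth reduction versus control (IC95 per table header), read visually and spectrophotometrically at 540 nm after 24 and 48 h incubation in the dark.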

[5] = tested on: Trichophyton mentagrophytes; test: Antifungal activity against Trichophyton mentagrophytes 445 after 120 hrs by microbroth dilution method; details: Trichophyton mentagrophytes, 445, 120 h
Pichia kudriavzevii [6] = test: Antifungal activity against Candida krusei E28 after 24 hrs by microbroth dilution method; details: E28, 24 h
Enterococcus sp. [7] = test: Antibacterial activity against Enterococcus sp. J 14365/08 after 24 hrs by microbroth dilution method; details: J 14365/08, 24 h; summary of the method: as §1
Pichia kudriavzevii [8] = test: Antifungal activity against Candida krusei E28 after 48 hrs by microbroth dilution method; details: E28, 48 h
Candida tropicalis [9] = test: Antifungal activity against Candida tropicalis 156 after 24 hrs by microbroth dilution method; details: Candida tropicalis, 156, 24 h
Candida albicans [10] = test: Antifungal activity against Candida albicans ATCC 44859 after 48 hrs by microbroth dilution method; details: ATCC 44859, 48 h
[11] = tested on: Staphylococcus epidermidis; test: Antibacterial activity against Staphylococcus epidermidis H 6966/08 after 24 hrs by microbroth dilution method; details: H 6966/08, 24 h; summary of the method: as §1
Trichosporon asahii [12] = test: Antifungal activity against Trichosporon asahii 1188 after 24 hrs by microbroth dilution method; details: Trichosporon asahii, 1188, 24 h
Staphylococcus aureus [13] = test: Antibacterial activity against methicillin-resistant Staphylococcus aureus H 5996/08 after 48 hrs by microbroth dilution method; details: H 5996/08, 48 h; summary of the method: as §2
Enterococcus sp. [14] = test: Antibacterial activity against Enterococcus sp. J 14365/08 after 48 hrs by microbroth dilution method; details: J 14365/08, 48 h; summary of the method: as §1
Klebsiella pneumoniae [15] = test: Antibacterial activity against Klebsiella pneumoniae D 11750/08 after 24 hrs by microbroth dilution method; details: D 11750/08, 24 h; summary of the method: as §1
Lichtheimia corymbifera [16] = test: Antifungal activity against Absidia corymbifera 272 after 48 hrs by microbroth dilution method; details: Lichtheimia corymbifera, 272, 48 h
Candida tropicalis [17] = test: Antifungal activity against Candida tropicalis 156 after 48 hrs by microbroth dilution method; details: Candida tropicalis, 156, 48 h
Lichtheimia corymbifera [18] = test: Antifungal activity against Absidia corymbifera 272 after 24 hrs by microbroth dilution method; details: Lichtheimia corymbifera, 272, 24 h
Nakaseomyces glabratus [19] = test: Antifungal activity against Candida glabrata 20/I after 48 hrs by microbroth dilution method
Klebsiella pneumoniae [20] = test: Antibacterial activity against Klebsiella pneumoniae D 11750/08 after 48 hrs by microbroth dilution method; details: D 11750/08, 48 h; summary of the method: as §1
[21] = tested on: Staphylococcus epidermidis; test: Antibacterial activity against Staphylococcus epidermidis H 6966/08 after 48 hrs by microbroth dilution method; details: H 6966/08, 48 h; summary of the method: as §1
Escherichia coli [22] = test: Antibacterial activity against Escherichia coli CCM 4517 after 24 hrs by microbroth dilution method; details: CCM 4517, 24 h; summary of the method: as §1
Candida albicans [23] = test: Antifungal activity against Candida albicans ATCC 44859 after 24 hrs by microbroth dilution method; details: ATCC 44859, 24 h
Klebsiella pneumoniae [24] = test: Antibacterial activity against ESBL-positive Klebsiella pneumoniae J 14368/08 after 48 hrs by microbroth dilution method; details: J 14368/08, 48 h; summary of the method: as §1
[25] = tested on: Trichophyton mentagrophytes; test: Antifungal activity against Trichophyton mentagrophytes 445 after 72 hrs by microbroth dilution method; details: Trichophyton mentagrophytes, 445, 72 h
Escherichia coli [26] = test: Antibacterial activity against Escherichia coli CCM 4517 after 48 hrs by microbroth dilution method; details: CCM 4517, 48 h; summary of the method: as §1
Trichosporon asahii [27] = test: Antifungal activity against Trichosporon asahii 1188 after 48 hrs by microbroth dilution method; details: Trichosporon asahii, 1188, 48 h
Staphylococcus aureus [28] = test: Antibacterial activity against Staphylococcus aureus CCM 4516/08 after 48 hrs by microbroth dilution method; details: CCM 4516/08, 48 h; summary of the method: as §2

Structure (SMILES) | MIC (Staphylococcus aureus [1]) [µM] | MIC (Klebsiella pneumoniae [2]) [µM] | MIC (Nakaseomyces glabratus [3]) [µM] | MIC (Staphylococcus aureus [4]) [µM] | MIC [5] [µM] | MIC (Pichia kudriavzevii [6]) [µM] | MIC (Enterococcus sp. [7]) [µM] | MIC (Pichia kudriavzevii [8]) [µM] | MIC (Candida tropicalis [9]) [µM] | MIC (Candida albicans [10]) [µM] | MIC [11] [µM] | MIC (Trichosporon asahii [12]) [µM] | MIC (Staphylococcus aureus [13]) [µM] | MIC (Enterococcus sp. [14]) [µM] | MIC (Klebsiella pneumoniae [15]) [µM] | MIC (Lichtheimia corymbifera [16]) [µM] | MIC (Candida tropicalis [17]) [µM] | MIC (Lichtheimia corymbifera [18]) [µM] | MIC (Nakaseomyces glabratus [19]) [µM] | MIC (Klebsiella pneumoniae [20]) [µM] | further results
O=C(NCc1ccccc1)Oc1ccccc1C(=O)Nc1ccccc1 | 250 (≈ 86.6 µg/mL) | > 500 | 250 (≈ 86.6 µg/mL) | 500 (≈ 173 µg/mL) | 15.6 (≈ 5.41 µg/mL) | 125 (≈ 43.3 µg/mL) | > 500 | 125 (≈ 43.3 µg/mL) | 125 (≈ 43.3 µg/mL) | 125 (≈ 43.3 µg/mL) | 500 (≈ 173 µg/mL) | 125 (≈ 43.3 µg/mL) | 500 (≈ 173 µg/mL) | > 500 | > 500 | > 500 | 125 (≈ 43.3 µg/mL) | > 500 | 250 (≈ 86.6 µg/mL) | > 500 | MIC [21]: 500 µM (≈ 173 µg/mL); MIC (Escherichia coli [22]): > 500 µM; MIC (Candida albicans [23]): 125 µM (≈ 43.3 µg/mL); MIC (Klebsiella pneumoniae [24]): > 500 µM; MIC [25]: 15.6 µM (≈ 5.41 µg/mL); MIC (Escherichia coli [26]): > 500 µM; MIC (Trichosporon asahii [27]): 125 µM (≈ 43.3 µg/mL); MIC (Staphylococcus aureus [28]): 250 µM (≈ 86.6 µg/mL)
O=C(NC1CCCCC1)Oc1ccccc1C(=O)Nc1ccccc1 | 250 (≈ 84.6 µg/mL) | > 500 | > 500 | 500 (≈ 169 µg/mL) | > 500 | > 500 | 500 (≈ 169 µg/mL) | > 500 | > 500 | > 500 | 500 (≈ 169 µg/mL) | > 500 | 500 (≈ 169 µg/mL) | 500 (≈ 169 µg/mL) | > 500 | > 500 | > 500 | > 500 | > 500 | > 500 | MIC [21]: 500 µM (≈ 169 µg/mL); MIC (Escherichia coli [22]): > 500 µM; MIC (Candida albicans [23]): > 500 µM; MIC (Klebsiella pneumoniae [24]): > 500 µM; MIC [25]: > 500 µM; MIC (Escherichia coli [26]): > 500 µM; MIC (Trichosporon asahii [27]): > 500 µM; MIC (Staphylococcus aureus [28]): 250 µM (≈ 84.6 µg/mL)
